Assay [1] is described as follows: Ratio of inhibitory concentration of prothrombinase to that of human factor Xa was determined.
Another assay concerns the target Plasminogen (Homo sapiens, UniProt P00747). Description: In vitro inhibition of human plasmin. The gist of the method: (§1)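 Purified human enzymes (plasmin, thrombin/factor IIa, trypsin) were each tested for inhibitor-dependent cleavage of a chromogenic substrate. IC50 is the concentration that blocks 50% of substrate cleavage.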
Assay [2] concerns the target T1, Coagulation factor X (Homo sapiens, UniProt P00742). Put plainly: In vitro inhibition of human Coagulation factor X.
The next assay has as its target Prothrombin (Homo sapiens, UniProt P00734). Description: In vitro inhibition of human thrombin. The gist of the method: as §1
A short description of assay [3]: Concentration required to inhibit the activation of human prothrombin in a preformed complex of factor Xa, factor IIa and phospholipid in vitro. The settings on record: in the assay text read “factor Va” for “factor IIa”. The gist of the method: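 The assembled prothrombinase complex was assayed with its natural substrate, prothrombin, to measure inhibition of prothrombin activation. IC50 is the concentration giving 50% inhibition.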

The target of a further assay is Serine protease 1 (Homo sapiens, UniProt P07477). Description: In vitro inhibition of human trypsin. The gist of the method:
as §1

Assay [4] concerns the target T1, Coagulation factor X. Put plainly: Concentration required to inhibit the cleavage of the chromogenic substrate by human enzyme Coagulation factor X in vitro.
In assay [5] the target is T1, Coagulation factor X. Description: Concentration required for classical fast inhibition of cleavage of the chromogenic substrate by human enzyme Coagulation factor X in vitro.
For assay [6], the target named is T1, Coagulation factor X. Description: In vitro inhibitory activity against human Coagulation factor X.

Broadly, the IC50 is the concentration that inhibits the measured activity by half. What is called Ki is the dissociation constant of the complex between target and ligand, obtained from inhibition or displacement. A higher Ki goes with weaker binding.

Chain of Plasminogen (P00747 97-580 limits assumed): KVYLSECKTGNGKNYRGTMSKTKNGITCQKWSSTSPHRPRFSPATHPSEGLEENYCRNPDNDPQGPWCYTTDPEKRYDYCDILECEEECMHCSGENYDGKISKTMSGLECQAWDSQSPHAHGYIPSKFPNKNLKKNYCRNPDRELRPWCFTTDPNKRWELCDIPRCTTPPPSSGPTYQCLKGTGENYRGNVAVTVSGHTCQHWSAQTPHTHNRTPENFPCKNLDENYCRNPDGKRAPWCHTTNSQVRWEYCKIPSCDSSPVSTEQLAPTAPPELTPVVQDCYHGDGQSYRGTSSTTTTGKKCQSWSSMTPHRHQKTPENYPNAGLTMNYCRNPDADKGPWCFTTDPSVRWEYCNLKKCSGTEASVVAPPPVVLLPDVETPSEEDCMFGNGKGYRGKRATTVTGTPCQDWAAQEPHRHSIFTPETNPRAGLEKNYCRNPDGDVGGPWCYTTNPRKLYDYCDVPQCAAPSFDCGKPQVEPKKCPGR
Chain of Plasminogen (P00747 581-810 limits assumed): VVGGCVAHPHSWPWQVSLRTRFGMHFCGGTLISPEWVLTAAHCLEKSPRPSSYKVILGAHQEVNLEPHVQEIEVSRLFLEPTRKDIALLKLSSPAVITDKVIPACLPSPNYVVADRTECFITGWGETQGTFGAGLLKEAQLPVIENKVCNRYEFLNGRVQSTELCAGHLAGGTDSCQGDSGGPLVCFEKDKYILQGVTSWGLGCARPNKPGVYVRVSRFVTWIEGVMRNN
T1 sequence (P00742 41-179 limits assumed): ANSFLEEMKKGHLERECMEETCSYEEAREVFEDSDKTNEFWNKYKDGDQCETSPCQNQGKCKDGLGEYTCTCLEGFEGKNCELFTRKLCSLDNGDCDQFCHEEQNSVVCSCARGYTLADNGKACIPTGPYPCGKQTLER
T1 sequence (P00742 235-488 limits assumed): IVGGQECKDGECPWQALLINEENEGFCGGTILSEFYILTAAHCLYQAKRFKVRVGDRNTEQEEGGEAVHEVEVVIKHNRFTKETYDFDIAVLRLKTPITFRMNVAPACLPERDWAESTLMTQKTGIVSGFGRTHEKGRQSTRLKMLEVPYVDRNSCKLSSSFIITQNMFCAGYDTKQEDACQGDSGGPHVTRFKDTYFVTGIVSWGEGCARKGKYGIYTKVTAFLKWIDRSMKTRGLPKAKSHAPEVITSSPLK
Chain of Serine protease 1 (P07477 whole entry): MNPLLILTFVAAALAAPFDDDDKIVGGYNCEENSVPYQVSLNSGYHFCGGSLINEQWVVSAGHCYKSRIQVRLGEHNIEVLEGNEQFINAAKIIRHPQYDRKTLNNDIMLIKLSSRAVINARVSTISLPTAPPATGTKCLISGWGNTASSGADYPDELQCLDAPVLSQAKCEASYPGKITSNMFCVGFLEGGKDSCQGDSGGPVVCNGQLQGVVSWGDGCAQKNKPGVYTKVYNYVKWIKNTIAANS

As for `N=C(N)N1CCCC(C[C@@H](NS(=O)(=O)Cc2ccccc2)C(=O)NCC(=O)N[C@H]2CCCN(C(=N)N)C2O)C1` (single isomer, unassigned) [listing 1 of 2 here], in assay [1], the Ratio stood at 2.
As for `N=C(N)N1CCCC(C[C@@H](NS(=O)(=O)Cc2ccccc2)C(=O)NCC(=O)N[C@H]2CCCN(C(=N)N)C2O)C1` (single isomer, unassigned) [listing 2 of 2 here], the half-inhibitory concentration (IC50) at Plasminogen is 919 nM; against Coagulation factor X [2], 1.2 nM; at Prothrombin it was greater than 2500 nM; in assay [3] it was 4.2 nM; at Serine protease 1, 120 nM.
Turning to `N=C(N)N1CCC(C[C@@H](NS(=O)(=O)Cc2ccccc2C(=O)O)C(=O)NCC(=O)N[C@H]2CCCN(C(=N)N)C2O)CC1` (some centres undefined), the IC50 on Coagulation factor X [4] is 5.3 nM; at Plasminogen, 2500 nM; on Coagulation factor X [2] it was 5.7 nM; against Prothrombin, greater than 2500 nM; in [3] it was 12 nM; against Serine protease 1, 447 nM. Further, the Ratio in [1] is 2.3.
Take `N=C(N)N1CCC(C[C@@H](NS(=O)(=O)Cc2cccc(C(=O)O)c2)C(=O)NCC(=O)N[C@H]2CCCN(C(=N)N)C2O)CC1` (some centres undefined): the IC50 against Plasminogen is 231 nM; at Coagulation factor X [2], 4.3 nM; at Prothrombin, greater than 2500 nM; in [3], 14 nM; against Serine protease 1, 211 nM. Further, in assay [1], the Ratio was 0.9. Besides, the Ki at Coagulation factor X [5] was 16 nM.
Regarding `N=C(N)N1CCCC(C[C@@H](NS(=O)(=O)Cc2ccccc2)C(=O)NCC(=O)N[C@H]2CCCN(C(=N)N)C2O)C1` (stereo in doubt) [listing 1 of 2 here], the Ratio in assay [1] is 3.6.
As for `N=C(N)NCCC[C@@H](NC(=O)OCc1ccccc1)C(=O)NCC(=O)N[C@H]1CCCN(C(=N)N)C1O` (stereo in doubt) [listing 1 of 2 here], the Ratio in assay [1] turned out to be 3.8.
With `N=C(N)N1CCCC(C[C@@H](NS(=O)(=O)Cc2ccccc2C(=O)O)C(=O)NCC(=O)N[C@H]2CCCN(C(=N)N)C2O)C1` (stereo in doubt), the IC50 is greater than 2500 nM against Plasminogen, 4.2 nM against Coagulation factor X [2], 352 nM against Prothrombin and 33 nM at Serine protease 1.
Regarding `COC(=O)N[C@H](CC1CCN(C(=N)N)CC1)C(=O)NCC(=O)N[C@H]1CCCN(C(=N)N)C1O` (some centres undefined), the IC50 on Plasminogen was greater than 2500 nM; at Prothrombin, greater than 2500 nM; against Serine protease 1, 412 nM. On Coagulation factor X [6], this molecule came in with a Ki of 23 nM.
On to `COC(=O)c1ccccc1CS(=O)(=O)N[C@H](CC1CCCN(C(=N)N)C1)C(=O)NCC(=O)N[C@H]1CCCN(C(=N)N)C1O` (stereo in doubt; form 2), for which the IC50 against Plasminogen is 894 nM; against Coagulation factor X [2], 1.08 nM; at Prothrombin, greater than 2500 nM; on Serine protease 1, 124 nM.
For `COC(=O)c1cccc(CS(=O)(=O)N[C@H](CC2CCN(C(=N)N)CC2)C(=O)NCC(=O)N[C@H]2CCCN(C(=N)N)C2O)c1` (some centres undefined), the IC50 was 387 nM at Plasminogen, 2.2 nM against Coagulation factor X [2], greater than 2500 nM at Prothrombin and 145 nM against Serine protease 1.
Consider `N=C(N)N1CCC(C[C@@H](NS(=O)(=O)Cc2ccccc2-n2cnnn2)C(=O)NCC(=O)N[C@H]2CCCN(C(=N)N)C2O)CC1` (some centres undefined), for which the IC50 was 872 nM on Plasminogen; 2.6 nM at Coagulation factor X [2]; greater than 2500 nM against Prothrombin; 69 nM in assay [3]; 537 nM at Serine protease 1. The Ratio in [1] was determined as 3. On Coagulation factor X [5], the affinity, expressed as Ki, was 23 nM.
As for `N=C(N)NCCC[C@@H](NC(=O)OCc1ccccc1)C(=O)NCC(=O)N[C@H]1CCCN(C(=N)N)C1O` (stereo in doubt) [listing 2 of 2 here], the IC50 at Coagulation factor X [2] came out at 0.9 nM; in assay [3], 3.4 nM.
In the same order, the values of `N=C(N)NCCC[C@@H](NC(=O)OCc1ccccc1)C(=O)NCC(=O)N[C@H]1CCCN(C(=N)N)C1O` (single isomer, unassigned) [listing 1 of 2 here] are 35 nM and 7.9 nM.
Consider `N=C(N)N1CCCC(C[C@@H](NS(=O)(=O)Cc2ccccc2)C(=O)NCC(=O)N[C@H]2CCCN(C(=N)N)C2O)C1` (stereo in doubt) [listing 2 of 2 here], for which the IC50 at Plasminogen was 726 nM; at Coagulation factor X [2], 0.92 nM; on Prothrombin it was greater than 2500 nM; in assay [3] it was 3.3 nM; at Serine protease 1, 31 nM.
Consider `N=C(N)NCCC[C@@H](NC(=O)OCc1ccccc1)C(=O)NCC(=O)N[C@H]1CCCN(C(=N)N)C1O` (single isomer, unassigned) [listing 2 of 2 here], for which the Ratio in assay [1] amounted to 0.23.
Consider `CCOC(=O)c1ccc(CCOC(=O)N[C@H](CC2CCN(C(=N)N)CC2)C(=O)NCC(=O)N[C@H]2CCCN(C(=N)N)C2O)cc1` (some centres undefined), for which the IC50 is 1440 nM against Plasminogen, greater than 2500 nM against Prothrombin and 158 nM on Serine protease 1. Besides, the Ki at Coagulation factor X [6] was 16 nM.
Consider `N=C(N)N1CCCC(C[C@@H](NS(=O)(=O)Cc2ccccc2C(=O)O)C(=O)NCC(=O)N[C@H]2CCCN(C(=N)N)C2O)C1` (single isomer, unassigned), for which the IC50 at Plasminogen is 2500 nM; against Coagulation factor X [2], 2.1 nM; on Prothrombin, greater than 2500 nM; at Serine protease 1, 240 nM.
As for `COC(=O)c1ccccc1CS(=O)(=O)N[C@H](CC1CCCN(C(=N)N)C1)C(=O)NCC(=O)N[C@H]1CCCN(C(=N)N)C1O` (stereo in doubt; form 1), the IC50 worked out at 1950 nM against Plasminogen, 1.37 nM against Coagulation factor X [2], 1100 nM at Prothrombin and 15 nM against Serine protease 1.
Take `N=C(N)NCCC[C@@H](NC(=O)OCc1ccccc1)C(=O)NCC(=O)N[C@H]1CCCN(C(=N)N)C1O` (stereo in doubt; 1): the IC50 is greater than 2500 nM at Plasminogen, 34.9 nM at Coagulation factor X [2], greater than 2500 nM against Prothrombin and 115 nM on Serine protease 1.
On to `N=C(N)N1CCC(C[C@@H](NS(=O)(=O)Cc2ccccc2)C(=O)NCC(=O)N[C@H]2CCCN(C(=N)N)C2O)CC1` (some centres undefined), for which the IC50 at Plasminogen was 869 nM; against Coagulation factor X [2], 0.83 nM; on Prothrombin it was greater than 2500 nM; in [3] it was 3.1 nM; on Serine protease 1, 169 nM. Further, the Ratio in assay [1] stood at 3.7.
As for `N=C(N)N1CCC(C(NS(=O)(=O)Cc2ccccc2)C(=O)NCC(=O)N[C@H]2CCCN(C(=N)N)C2O)CC1` (some centres undefined), the IC50 against Plasminogen is 678 nM; against Coagulation factor X [2], 1.1 nM; on Prothrombin it was greater than 2500 nM; at Serine protease 1, 25 nM.
In the case of `COC(=O)c1ccccc1CS(=O)(=O)N[C@H](CC1CCN(C(=N)N)CC1)C(=O)NCC(=O)N[C@H]1CCCN(C(=N)N)C1O` (some centres undefined), the IC50 is 965 nM against Plasminogen, 0.94 nM on Coagulation factor X [2], greater than 2500 nM against Prothrombin and 147 nM at Serine protease 1.
Consider `N=C(N)NCCC[C@@H](NS(=O)(=O)Cc1ccccc1)C(=O)NCC(=O)N[C@H]1CCCN(C(=N)N)C1O` (some centres undefined), for which the IC50 against Plasminogen was 1190 nM; against Coagulation factor X [2], 0.9 nM; on Prothrombin, greater than 2500 nM; against Serine protease 1, 75 nM.

Values taken from ChEMBL document CHEMBL1133331, “Guanylpiperidine peptidomimetics: potent and selective bis-cation inhibitors of factor Xa” (Bioorg Med Chem Lett, 2000).
